Molecular target: T1, Adenosine deaminase (Bos taurus) (UniProt P56658)
T1 sequence (whole entry): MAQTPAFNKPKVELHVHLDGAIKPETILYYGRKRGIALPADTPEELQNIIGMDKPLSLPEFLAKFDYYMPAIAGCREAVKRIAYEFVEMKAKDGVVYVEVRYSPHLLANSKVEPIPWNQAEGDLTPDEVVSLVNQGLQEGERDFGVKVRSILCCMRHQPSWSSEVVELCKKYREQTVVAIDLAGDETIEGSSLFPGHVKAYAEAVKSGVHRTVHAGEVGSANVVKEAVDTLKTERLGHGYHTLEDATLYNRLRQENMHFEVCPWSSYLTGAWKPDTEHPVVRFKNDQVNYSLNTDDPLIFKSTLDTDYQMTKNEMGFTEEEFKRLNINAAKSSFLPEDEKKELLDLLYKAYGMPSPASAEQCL
Assay: Kcat/KM of compound against adenosine deaminase (ADA) was determined
Method in brief: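 Deamination by calf intestinal mucosa adenosine deaminase (0.15 units, MW 33 000, in 2 mL) in phosphate buffer pH 7.4 at 25 °C, substrate 15–100 μM, monitored by UV at 265 nm. Initial rates from graphical fitting of concentration vs time; Vmax and KM from Lineweaver–Burk plot, kcat calculated from enzyme amount.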

- k cat/Km: 3.1 µM⁻¹ s⁻¹
Structure (SMILES): Nc1ncnc2c1ncn2[C@@H]1O[C@H](CO)[C@@H](O)[C@H]1O
